Key:
Conditions in all cases: Homo sapiens
HT-29 = experiment: Growth inhibition of HT29 cells at 100 uM; values are per cent of control
LoVo [1] = experiment: Growth inhibition of LoVo cells at 100 uM; values are per cent of control
NCI-H460 = experiment: Growth inhibition of NCI-H460 cells at 100 uM; values are per cent of control
LoVo [2] = experiment: Growth inhibition of LoVo cells; format: functional
Outline: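 LoVo human colon cancer cells were screened by the NCI standard anticancer protocol. Percentage cell growth was read after initial treatment at 100 µM. Follow-up testing used 10, 1.0, 0.1 and 0.01 µM. GI50 was the concentration giving 50% inhibition of cell growth.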

## CC(=O)Nc1ccsc1C#CC(C)(C)O
HT-29
  growth, % of control at 100 µM: 90%
LoVo [1]
  growth, % of control at 100 µM: 78%
NCI-H460
  growth, % of control at 100 µM: 56%

## Cc1ccc(C#Cc2cccs2)cc1
HT-29
  growth, % of control at 100 µM: 83%
LoVo [1]
  growth, % of control at 100 µM: 83%
NCI-H460
  growth, % of control at 100 µM: 68%

## CC(C)(O)C#Cc1cccs1
HT-29
  growth, % of control at 100 µM: 95%
LoVo [1]
  growth, % of control at 100 µM: 78%
NCI-H460
  growth, % of control at 100 µM: 105%

## O=[N+]([O-])c1ccc(OCC#Cc2cccs2)cc1
LoVo [2]
  GI50: 47.5 µM
LoVo [2]; read-out: LC50 (the source's name)
  CC50: 100 µM
HT-29
  growth, % of control at 100 µM: 44%
LoVo [1]
  growth, % of control at 100 µM: 26%
NCI-H460
  growth, % of control at 100 µM: 48%

## C(#Cc1cccs1)COc1ccccc1
HT-29
  growth, % of control at 100 µM: 63%
LoVo [1]
  growth, % of control at 100 µM: 47%
NCI-H460
  growth, % of control at 100 µM: 88%

Source: ChEMBL document CHEMBL1146170, “Facile synthesis of substituted thiophenes via Pd/C-mediated sonogashira coupling in water” (2006)
